Data taken from PMC10193422 (ACS Omega, 2023).
≈ marks a conversion by molar mass, not a printed value.

What was measured:
Hemolysis assay = format: cell-based; conditions: rabbit, rabbit red blood cell suspension
Candida albicans SC5314 = assay: MIC, CLSI broth microdilution; format: cell-based; conditions: SC5314, 24 h, read-out: MIC C. alb SC5314
Method in brief: (§1)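 CLSI broth microdilution (M27-A3 and M60). Strains are kept frozen in YPD with 40% glycerol, passaged twice on Sabouraud dextrose agar at 30 °C, then grown overnight in YPD at 30 °C with shaking. Test compound is dissolved in DMSO, serially diluted in growth medium, inoculated, and incubated at 30 °C. Candida spp. are read at 24 h, C. glabrata at 48 h and C. neoformans at 72 h. MIC is the first well with ≥50% growth reduction versus the drug-free well.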

Candida tropicalis 2718 = assay: MIC, CLSI broth microdilution; format: cell-based; conditions: Candida tropicalis, 2718, 24 h, read-out: MIC C. tro 2718
Method in brief: as §1

[1] = tested on: Cryptococcus neoformans H99; assay: MIC, CLSI broth microdilution; format: cell-based; conditions: H99, 72 h, read-out: MIC C. neo H99
Method in brief: as §1

[2] = tested on: Aspergillus fumigatus 7544; assay: MIC, CLSI broth microdilution; format: cell-based; conditions: Aspergillus fumigatus, 7544, 48 h, read-out: MIC A. fum 7544
Method in brief: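 Mould MIC by CLSI broth microdilution (M27-A3 and M60). The strain comes from a frozen YPD/40% glycerol stock. Test compound is dissolved in DMSO and serially diluted in growth medium. Wells are inoculated and incubated at 35 °C for 48 h. MIC is the first well with ≥50% growth reduction versus the drug-free control.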

C. auris 789 = assay: MIC against drug-resistant C. auris clinical isolate; format: cell-based, Candida auris; conditions: Candidozyma auris, 789, 24 h, read-out: MIC C. aur 789
C. auris 791 = assay: as above; format: cell-based, Candida auris; conditions: Candidozyma auris, 791, 24 h, read-out: MIC C. aur 791
C. auris 887 = assay: as above; format: cell-based, Candida auris; conditions: Candidozyma auris, 887, 24 h, read-out: MIC C. aur 887
C. auris 888 = assay: as above; format: cell-based, Candida auris; conditions: Candidozyma auris, 888, 24 h, read-out: MIC C. aur 888
C. auris D12 = assay: as above; format: cell-based, Candida auris; conditions: Candidozyma auris, D12, 24 h, read-out: MIC C. aur D12
C. auris BS12372 = assay: as above; format: cell-based, Candida auris; conditions: Candidozyma auris, BS12372, 24 h, read-out: MIC C. aur BS12372
[3] = tested on: sterol composition in C. albicans SC5314; assay: Sterol composition analysis by GC-MS; format: cell-based, Candida albicans; conditions: compounds at 0.008 μg/mL, FLC at 8 μg/mL
Candida albicans = conditions: cited from earlier work

SMILES	hemolysis at 1 h, 32 μg/mL (Hemolysis assay)	hemolysis at 1 h, 64 μg/mL (Hemolysis assay)	MIC (Candida albicans SC5314)	MIC (Candida tropicalis 2718)	MIC [1]	MIC [2]	MIC (C. auris 789)	MIC (C. auris 791)	MIC (C. auris 887)	MIC (C. auris 888)	MIC (C. auris D12)	MIC (C. auris BS12372)	ergosterol content in treated cells [3]	MIC against Candida albicans (Candida albicans)
C[C@@H]1[C@H](O)[C@@H](C)/C=C/C=C/C=C/C=C/C=C/C=C/C=C/[C@H](O[C@@H]2O[C@H](C)[C@@H](O)[C@H](N)[C@@H]2O)C[C@@H]2O[C@](O)(C[C@@H](O)C[C@@H](O)[C@H](O)CC[C@@H](O)C[C@@H](O)CC(=O)O[C@H]1C)C[C@H](O)[C@H]2C(=O)O [AmB, amphotericin B]	26.8%	100%												
OC(Cn1cncn1)(Cn1cncn1)c1ccc(F)cc1F [FLC, fluconazole]			0.25 µg/mL (≈ 0.816 µM)	< 0.125 µg/mL	8 µg/mL (≈ 26.1 µM)	> 64 µg/mL	> 64 µg/mL	> 64 µg/mL	> 64 µg/mL	> 64 µg/mL	> 64 µg/mL	> 64 µg/mL	almost completely depleted	
O[C@@](Cn1cnnn1)(c1ccc(F)cc1F)C(F)(F)c1ccc(-c2ccc(OCC(F)(F)F)cc2)cn1 [OTC, oteseconazole]			< 0.008 µg/mL	< 0.008 µg/mL	< 0.008 µg/mL	> 64 µg/mL	2 µg/mL (≈ 3.79 µM)	8 µg/mL (≈ 15.2 µM)	4 µg/mL (≈ 7.58 µM)	8 µg/mL (≈ 15.2 µM)	0.25 µg/mL (≈ 0.474 µM)	< 0.0625 µg/mL		
CC[C@@H]([C@H](C)O)n1ncn(-c2ccc(N3CCN(c4ccc(OC[C@@H]5CO[C@@](Cn6cncn6)(c6ccc(F)cc6F)C5)cc4)CC3)cc2)c1=O [POS, posaconazole]			< 0.008 µg/mL	< 0.008 µg/mL	< 0.008 µg/mL	0.125 µg/mL (≈ 0.178 µM)								
C[C@@H](c1ncncc1F)[C@](O)(Cn1cncn1)c1ccc(F)cc1F [VOC, voriconazole]			< 0.008 µg/mL	< 0.008 µg/mL	0.0625 µg/mL (≈ 0.179 µM)	0.125 µg/mL (≈ 0.358 µM)								0.06 µg/mL (≈ 0.172 µM)
